According to ChEMBL document CHEMBL1126903:

Tests used:
[1] = The pKa value was measured at 31-P chemical shift changes due to protonation
[2] = The pKa value was measured at 17-O chemical shift changes due to protonation
[3] = The pKa value was measured at 15-N chemical shift changes due to protonation
Procedure, shortened: (§1)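 Chemical shift recorded at 4 °C across a pH series. Sample pH was read in an ice-water bath (0-4 °C) before and after each NMR run and the two readings averaged, with no correction for deuterium or temperature. The meter was calibrated at 20 °C. pKa came from fitting single- or double-ionization titration equations to shift versus pH, with error estimated at about 0.05 pH units.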

[4] = The pKa value was measured at N15 chemical shift changes due to protonation; procedure, shortened: as §1

O=P(O)(O)NP(=O)(O)O
pKa [1]: 10.3
pKa [2]: 10.4

CCOP(=O)(NP(=O)(OCC)OCC)OCC
pKa [1]: 3.8
pKa [2]: 4.2

NP(=O)(O)O
pKa [3]: 2.8
pKa [1]: 3

NP(N)(=O)O
pKa [3]: 5.4
pKa [1]: 5.4

c1c[nH]cn1
pKa [4]: 7

Nc1ncnc2c1ncn2[C@@H]1O[C@H](COP(=O)(O)OP(=O)(O)OP(=O)(O)O)[C@@H](O)[C@H]1O
pKa [1]: 6.6

N[C@@H](Cc1c[nH]cn1)C(=O)O
pKa [4]: 6.2
